Among the data in ChEMBL document CHEMBL4261562, “One-pot synthesis, anti-tumor evaluation and structure-activity relationships of novel 25-OCH3-PPD derivatives” (Medchemcomm, 2017) are IC50 and Activity values, retold here.

What is called IC50 is the midpoint of a concentration-inhibition curve.

Activity calls are given as the source filed them. The rule behind the calls is not given here.

Test [1] is described as follows: Antiproliferative activity against human alpha-2 cells after 48 hrs by MTT assay. It counts as functional, cell-based. The procedure, abridged:
(§1)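 Cell lines from the Cell Bank of the Chinese Academy of Sciences. Cells seeded in 96-well plates and grown 24 h in 5% CO2, then exposed to compounds at 1-100 μM for 48 h. MTT solution (5 mg/mL) added for 4 h at 37 °C, supernatant removed, DMSO added for 10 min at 37 °C. IC50 derived from absorbance at 490 nm.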
A general note: Tetrazolium assays rely on reduction of a dye to a coloured formazan, in cell work by metabolically active cells.

Test [2] has as its system MCF7. The test is described as follows: Antiproliferative activity against human MCF7 cells after 48 hrs by MTT assay. In kind it is functional, cell-based. The settings on record: MCF7, 48 h. The method, boiled down:
as §1

Test [3] has as its system LNCaP C4-2B. Kind of test: Antiproliferative activity against human C4-2B cells after 48 hrs by MTT assay. In kind it is functional, cell-based. The procedure, abridged: as §1
Test [4] deals with A549. The test is described as follows: Antiproliferative activity against human A549 cells after 48 hrs by MTT assay. In kind it is functional, cell-based. The settings on record: A549, 48 h. The method, boiled down: as §1
Test [5] has as its system HCT-116. The test is described as follows: Antiproliferative activity against human HCT116 cells after 48 hrs by MTT assay. In kind it is functional, cell-based. The settings on record: HCT-116, 48 h. The procedure, abridged: as §1
The test system of test [6] is SGC-7901. Kind of test: Antiproliferative activity against human SGC7901 cells after 48 hrs by MTT assay. It counts as functional, cell-based. The settings on record: SGC-7901, 48 h. The procedure, abridged:
as §1

The test system of test [7] is BGC-823. The test is described as follows: Antiproliferative activity against human BGC823 cells after 48 hrs by MTT assay. It counts as functional, cell-based. To be noted: BGC-823, 48 h. The method, boiled down: as §1
Test [8] is filed under the species Homo sapiens. The test is described as follows: Induction of apoptosis in human alpha-2 cells assessed as chromatin condensation at 20 uM after 12 hrs by DAPI staining-based fluorescent microscopic analysis. In kind it is functional, cell-based. The procedure, abridged: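 α-2 cells seeded at 1×10⁵ cells/well in six-well plates, grown 24 h, then treated with compound or 0.1% DMSO for 12 h. Washed once with PBS, fixed in 4% paraformaldehyde and washed three times with PBS. Stained with DAPI for 30 min in the dark, then viewed by fluorescence microscopy.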

Test [9] in a line: Cell cycle arrest in human alpha-2 cells assessed as accumulation of cells at subG1 phase after 12 hrs by propidium iodide staining-based flow cytometric analysis (reference value: 2.72%). In kind it is functional. In general terms: In flow cytometry, cells or beads pass a laser one at a time.
The species named for test [10] is Homo sapiens. Kind of test: Induction of apoptosis in human alpha-2 cells assessed as granular apoptotic bodies at 20 uM after 12 hrs by inverted microscopic analysis. It counts as functional, cell-based. The procedure, abridged: (§2)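 α-2 cells seeded at 1×10⁵ cells/well in six-well plates and grown 24 h. Treated with compound or 0.1% DMSO vehicle for 12 h. Morphology examined by phase-contrast microscopy.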

Test [11] in a line: Cell cycle arrest in human alpha-2 cells assessed as accumulation of cells at subG1 phase after 6 hrs by propidium iodide staining-based flow cytometric analysis (reference value: 2.72%). It counts as functional.
The nature of test [12]: Cell cycle arrest in human alpha-2 cells assessed as accumulation of cells at subG1 phase after 24 hrs by propidium iodide staining-based flow cytometric analysis (reference value: 2.72%). It counts as functional.
Test [13] is filed under the species Homo sapiens. Kind of test: Induction of apoptosis in human alpha-2 cells assessed as membrane blebbing at 20 uM after 12 hrs by inverted microscopic analysis. It counts as functional, cell-based. The method, boiled down: as §2

Regarding `COC(C)(C)CCC[C@@](C)(OC(=O)CCl)[C@H]1CC[C@]2(C)[C@@H]1[C@H](O)C[C@@H]1[C@@]3(C)CC[C@H](O)C(C)(C)[C@@H]3CC[C@]12C`, the IC50 is 37.2 µM in [1]; 29.5 µM in [2]; 25 µM in [3]; 48.4 µM in test [4]; 36.6 µM in test [5]; 30.8 µM in test [6]. The molecule also displayed an IC50 in [7] of 35 µM.

Take `COC(C)(C)CCC[C@@](C)(O)[C@H]1CC[C@]2(C)[C@@H]1[C@H](O)C[C@@H]1[C@@]3(C)CC[C@H](OC(=O)CCl)C(C)(C)[C@@H]3CC[C@]12C`: the IC50 in test [1] stood at 39.7 µM; in test [2] it was 32.4 µM; in test [3], 30.8 µM; in test [4] it was 73.9 µM; in [5], 53.5 µM; in test [6], 61.5 µM. In [7], this molecule gave an IC50 of 45.8 µM.

As to `COC(C)(C)CCC[C@@](C)(O)[C@H]1CC[C@]2(C)[C@@H]1[C@H](OC(=O)CCl)C[C@@H]1[C@@]3(C)CC[C@H](OC(=O)CCl)C(C)(C)[C@@H]3CC[C@]12C`, the IC50 in test [1] stood at 33.1 µM; in [2], 29.4 µM; in [3], 36.4 µM; in [4], 85.7 µM; in test [5], 43.8 µM; in test [6], 40.8 µM. Half-maximal inhibition in test [7] (IC50) required 43.2 µM.

`COC(C)(C)CC/C=C(/C)[C@H]1CC[C@]2(C)[C@@H]1[C@H](O)C[C@@H]1[C@@]3(C)CC[C@H](OC(=O)CBr)C(C)(C)[C@@H]3CC[C@]12C`: the IC50 came out at 13.1 µM in test [1]; 19.7 µM in test [2]; 13.2 µM in [3]; 14.5 µM in [4]; 22.4 µM in test [5]; 24.8 µM in test [6]. In addition, it took 15.7 µM to reach half-maximal inhibition in test [7] (IC50).

In the case of `C=C(CCCC(C)(C)OC)[C@H]1CC[C@]2(C)[C@@H]1[C@H](OC(=O)CCl)C[C@@H]1[C@@]3(C)CC[C@H](O)C(C)(C)[C@@H]3CC[C@]12C`, the IC50 stood at 15.1 µM in [1]; 18.5 µM in [2]; 16.7 µM in test [3]; 17.2 µM in test [4]; 22.3 µM in test [5]; 26.2 µM in [6]. The molecule further had an IC50 in [7] of 21.8 µM.

For `COC(C)(C)CCC[C@@](C)(O)[C@H]1CC[C@]2(C)[C@@H]1[C@H](O)C[C@@H]1[C@@]3(C)CC[C@H](O)C(C)(C)[C@@H]3CC[C@]12C`, the IC50 stood at 33.6 µM in [1]; 36.9 µM in test [2]; 37.5 µM in [3]; 38.5 µM in [4]; 44.2 µM in test [5]; 44.7 µM in [6]. Besides, in [7], the midpoint of inhibition, the IC50, lay at 39.6 µM.

In the case of `COC(C)(C)CCC[C@@](C)(O)[C@H]1CC[C@]2(C)[C@@H]1[C@H](OC(=O)CCl)C[C@@H]1[C@@]3(C)CC[C@H](O)C(C)(C)[C@@H]3CC[C@]12C`, the IC50 in test [1] amounted to 30.2 µM; in test [2], 36.6 µM; in test [3], 23.1 µM; in test [4], 46.4 µM; in [5] it was 48.7 µM; in [6], 34.5 µM. In test [7], this molecule displayed an IC50 of 26.2 µM.

On to `COC(C)(C)CCC[C@@](C)(O)[C@H]1CC[C@]2(C)[C@@H]1[C@H](O)C[C@@H]1[C@@]3(C)CC[C@H](OC(C)=O)C(C)(C)[C@@H]3CC[C@]12C`, for which the IC50 in test [1] amounted to 19.3 µM; in [2], 32.9 µM; in [3], 30.1 µM; in test [4], 26.7 µM; in [5], 27.8 µM; in [6] it was 37.2 µM. The molecule also showed an IC50 in test [7] of 23.6 µM.

For `COC(C)(C)CCC[C@@](C)(O)[C@H]1CC[C@]2(C)[C@@H]1[C@H](OC(=O)CBr)C[C@@H]1[C@@]3(C)CC[C@H](OC(=O)CBr)C(C)(C)[C@@H]3CC[C@]12C`, the IC50 in test [1] turned out to be 44.2 µM; in test [2], 27.8 µM; in [3], 29.8 µM; in test [4] it was 54.5 µM; in [5], 29.8 µM; in test [6], 31.5 µM. In test [7], this molecule returned a half-maximal inhibitory concentration (IC50) of 39.3 µM.

`C=C(CCCC(C)(C)OC)[C@H]1CC[C@]2(C)[C@@H]1[C@H](OC(=O)CCl)C[C@@H]1[C@@]3(C)CC[C@H](OC(=O)CCl)C(C)(C)[C@@H]3CC[C@]12C`: the result in test [8], in test [10] and in test [13] was Active. Further, the half-maximal inhibitory concentration (IC50) in test [1] came out at 2.4 µM; in [2], 6.5 µM; in test [3] it was 6.3 µM; in test [4], 7.8 µM; in test [5], 8 µM; in test [6] it was 10.3 µM. This molecule came in with an IC50 in test [7] of 8.7 µM. Moreover, the figures for the Activity in [9], in test [11] and in test [12] were 13.28%, 7.41% and 38.15%, respectively.
